Assay [1] concerns Streptococcus pyogenes. As to the kind of experiment: In vivo effective dose against experimental infections in rodent caused by Streptococcus pyogenes C203 when administered orally. The format is functional. The note with it: po.
The test system of a further assay is Streptococcus pneumoniae. Briefly: In vitro antimicrobial activity against Streptococcus pneumoniae. The format is functional.
Assay [2] has as its system Streptococcus pyogenes. Briefly: In vivo effective dose against experimental infections in rodent caused by Streptococcus pyogenes C203 when administered sc. The format is functional.
The test system of assay [3] is Streptococcus pyogenes. Briefly: Effective dose against Streptococcus pyogenes C203 when administered sc. The format is functional. In short, it runs like this: (§1)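 Mouse protection test: infected mice were dosed twice, at 1 and 5 h postinfection, either subcutaneously or orally. […] The result is expressed as ED50 in mg/kg × 2.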
In assay [4] the test system is Staphylococcus epidermidis. As to the kind of experiment: In vitro antimicrobial activity against Staphylococcus epidermidis EPI1. The format is functional.
Assay [5] relates to Streptococcus pyogenes. Briefly: Antimicrobial activity against Streptococcus pyogenes C203. Type of assay: functional.
In assay [6] the test system is Streptococcus pyogenes. Briefly: In vitro antimicrobial activity against Streptococcus pyogenes C203. The format is functional.
The subject of another assay is Staphylococcus aureus. Briefly: In vitro antimicrobial activity against Staphylococcus aureus X1. The format is functional.
The subject of assay [7] is Streptococcus pyogenes. As to the kind of experiment: Effective dose against Streptococcus pyogenes C203 when administered orally. The note with it: po. Type of assay: functional. The procedure, abridged: as §1
In another assay the test system is Haemophilus influenzae. Briefly: In vitro antimicrobial activity against Haemophilus influenzae. Type of assay: functional.
The test system of a further assay is Enterococcus faecium. As to the kind of experiment: In vitro antimicrobial activity against Streptococcus faecium X66. The format is functional, streptococcus fae-cium.

≈ marks a conversion by molar mass, not a printed value.

As to `CC[C@H]1OC(=O)C[C@@H](O)[C@H](C)[C@@H](O[C@@H]2O[C@H](C)[C@@H](O)[C@H](N(C)C)[C@H]2O)[C@@H](C)C[C@@H](C)C(=O)/C=C/C(C)=C/[C@@H]1CO`, the median effective dose (ED50) – broadly, the dose that gives a 50% effect, or the effect in half of the subjects – in the assay on Streptococcus pyogenes [1] is 121 mg/kg; in the assay with Streptococcus pyogenes [2] it was greater than 30 mg/kg; with Streptococcus pyogenes [3] it was greater than 30 mg/kg; in the assay with Streptococcus pyogenes [7] it was 121 mg/kg. Besides, the MIC was determined as 4 µg/mL (≈ 7.02 µM) in the assay with Streptococcus pneumoniae; 2 µg/mL (≈ 3.51 µM) in [4]; 4 µg/mL (≈ 7.02 µM) in the assay on Streptococcus pyogenes [5]; 4 µg/mL (≈ 7.02 µM) in the assay on Streptococcus pyogenes [6]; 4 µg/mL (≈ 7.02 µM) against Staphylococcus aureus; 4 µg/mL (≈ 7.02 µM) against Haemophilus influenzae. In addition, the MIC in the assay with Enterococcus faecium stood at 4 µg/mL (≈ 7.02 µM).

(Values after ChEMBL document CHEMBL1124186, “Synthesis and evaluation of tylosin-related macrolides modified at the aldehyde function: a new series of orally effective antibiotics” (1988).)
